From ChEMBL document CHEMBL2176900, “Design and synthesis of a novel series of bicyclic heterocycles as potent γ-secretase modulators” (J Med Chem, 2012)
In brackets after ≈: the same amount, converted by molar mass.

Assays:
[1] = Plasma concentration in Sprague-Dawley rat at 10 mg/kg, po at 25 hrs by LC-MS/MS analysis; assay type: ADME, organism-based; parameters: dose 10 mg/kg, route oral
Summary of the method: (§1)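 Overnight-fasted male Sprague-Dawley rats (180–220 g) were given 10 mg/kg by gastric intubation of a 5 mg/mL suspension in 0.5% methocellulose. Blood was collected after decapitation at 2, 4, 7 and 25 h under isoflurane anaesthesia. Plasma compound was measured as in the mouse assay, n = 5.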

Brain [2] = test: Drug uptake in CD1 mouse brain at 10 mg/kg, po at 48 hrs by LC-MS/MS analysis; assay type: ADME, organism-based; parameters: dose 10 mg/kg, route oral; conditions: in vivo, BLD = below limit of detection
Summary of the method: (§2)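 Overnight-fasted male CD1 mice received one oral dose (10 or 30 mg/kg) in 20% Captisol. After sacrifice, the left brain hemisphere was stored at −18 °C. Compound level was quantified by a qualified LC-MS/MS method, alongside EDTA plasma spun at 1900g, 4 °C. n = 4 per time point.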

[3] = Thermodynamic solubility in fed state simulated intestinal fluid; assay type: physicochemical; conditions: read-out: Therm_solubility
Summary of the method: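 Thermodynamic solubility was measured in pH 4.0 and pH 7.4 buffers, 0.01 N HCl, and fasted-state and fed-state simulated intestinal fluids (FaSSIF, FeSSIF). Results are in […].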

[4] = Genotoxicity against human TK6 cells by GreenScreen HC test; assay type: toxicity, cell-based
Canis familiaris [5] = test: Antialzheimer activity in beagle dog assessed as amyloid beta 42 level in cerebrospinal fluid at 20 mg/kg, po at 8 hrs by ELISA relative to control
Rattus norvegicus [6] = test: Antialzheimer activity in Sprague-Dawley rat assessed as amyloid beta 38 level in CSF at 10 mg/kg, po at 7 hrs by ELISA relative to control; assay type: functional
Summary of the method: (§3)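 Male Sprague-Dawley rats (180-220 g), fasted overnight, were given 10 mg/kg by gastric intubation as a 5 mg/mL suspension in 0.5% methocellulose. At 2, 4, 7 and 25 h, 50 μL CSF was taken from the cisterna magna under isoflurane, then brain was collected. Aβ37/38/40/42 were measured by MesoScale Discovery sandwich immunoassays. Results are mean % change versus T = 0 h, n = 5.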

[7] = Plasma concentration in beagle dog at 20 mg/kg, po at 8 hrs; assay type: ADME, organism-based, Canis lupus familiaris; parameters: dose 20 mg/kg, route oral
[8] = Oral bioavailability in Sprague-Dawley rat at 10 mg/kg; assay type: ADME, organism-based; conditions: in vivo
Brain [9] = test: Drug uptake in Sprague-Dawley rat brain at 10 mg/kg, po at 25 hrs by LC-MS/MS analysis; assay type: ADME, organism-based; parameters: dose 10 mg/kg, route oral; conditions: in vivo, BLD = below limit of detection
Summary of the method: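 Overnight-fasted male Sprague–Dawley rats (180–220 g) were dosed 10 mg/kg by gastric intubation of a 5 mg/mL suspension in 0.5% methocellulose. Rats were anesthetized with isoflurane, CSF was taken from the cisterna magna, then they were decapitated. Brain compound levels were measured as in the mouse assay. n = 5.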

Salmonella typhimurium = test: Genotoxicity against Salmonella typhimurium by AMES 2 test; assay type: toxicity, organism-based; conditions: salmonella enterica subsp. enterica serovar typhimurium
Plasma = test: Plasma concentration in CD1 mouse at 10 mg/kg, po at 48 hrs by LC-MS/MS analysis; assay type: ADME, organism-based; parameters: dose 10 mg/kg, route oral; conditions: in vivo, BLD = below limit of detection
Summary of the method: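 Mice received a single 10 or 30 mg/kg oral dose. Plasma was sampled at several time points up to 48 h, with EDTA plasma obtained by centrifugation at 1900g, 10 min, 4 °C. Compound was quantified by LC-MS/MS, n = 4.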

Rattus norvegicus [10] = test: Antialzheimer activity in Sprague-Dawley rat assessed as amyloid beta 38 level in brain at 10 mg/kg, po at 7 hrs by ELISA relative to control; assay type: functional; summary of the method: as §3
Mus musculus [11] = test: Antialzheimer activity in CD1 mouse assessed as amyloid beta 42 level in brain at 30 mg/kg, po at 4 hrs by ELISA relative to control; assay type: functional
Summary of the method: (§4)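 Male CD1 SPF mice, fasted overnight, got a single oral dose of 10 or 30 mg/kg. At each time point the right brain hemisphere was homogenized in 0.4% DEA/50 mM NaCl with protease inhibitors and spun at 221300g for 50 min. The supernatant was neutralized with Tris-HCl pH 6.8. Aβ38 or Aβ42 was read by sandwich ELISA with a fluorogenic peroxidase substrate (ex 320/em 420 nm). Results are mean % change versus T = 0 h, n = 4.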

[12] = Drug uptake in CD1 mouse brain at 10 mg/kg, po at 4 hrs by LC-MS/MS analysis; assay type: ADME, organism-based; parameters: dose 10 mg/kg, route oral; conditions: read-out: Drug uptake; summary of the method: as §2
[13] = Drug metabolism in mouse liver microsomes at 1 uM after 15 mins by ion-trap mass spectrophotometry; assay type: ADME, Microsome; conditions: read-out: Drug metabolism
Mus musculus [14] = test: Antialzheimer activity in CD1 mouse assessed as reduction in amyloid beta 42 level in brain at 30 mg/kg, po at 4 hrs by ELISA relative to control; assay type: functional
Summary of the method: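 Screening used fasted male CD1 mice dosed once orally at 30 mg/kg as a suspension in 20% Captisol in water. Mice were killed at 4 h. Aβ42 in the DEA-soluble hemisphere extract was measured by sandwich ELISA. Values are the mean of at least six animals, as % lowering versus untreated mice; a reduction above 20% counts as significant.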

[15] = Plasma concentration in beagle dog at 20 mg/kg, po at 4 hrs; assay type: ADME, organism-based, Canis lupus familiaris; parameters: dose 20 mg/kg, route oral
Canis familiaris [16] = test: Antialzheimer activity in beagle dog assessed as amyloid beta 38 level in cerebrospinal fluid at 20 mg/kg, po at 8 hrs by ELISA relative to control
[17] = Plasma concentration in Sprague-Dawley rat at 10 mg/kg, po at 7 hrs by LC-MS/MS analysis; assay type: ADME, organism-based; parameters: dose 10 mg/kg, route oral; summary of the method: as §1
Rattus norvegicus [18] = test: Antialzheimer activity in Sprague-Dawley rat assessed as amyloid beta 42 level in brain at 10 mg/kg, po at 7 hrs by ELISA relative to control; assay type: functional; summary of the method: as §3
[19] = molecular target: T1, Neuromedin-K receptor (Homo sapiens) (UniProt P29371); test: Inhibition of NK3 receptor at 10 uM
T1 sequence (whole entry): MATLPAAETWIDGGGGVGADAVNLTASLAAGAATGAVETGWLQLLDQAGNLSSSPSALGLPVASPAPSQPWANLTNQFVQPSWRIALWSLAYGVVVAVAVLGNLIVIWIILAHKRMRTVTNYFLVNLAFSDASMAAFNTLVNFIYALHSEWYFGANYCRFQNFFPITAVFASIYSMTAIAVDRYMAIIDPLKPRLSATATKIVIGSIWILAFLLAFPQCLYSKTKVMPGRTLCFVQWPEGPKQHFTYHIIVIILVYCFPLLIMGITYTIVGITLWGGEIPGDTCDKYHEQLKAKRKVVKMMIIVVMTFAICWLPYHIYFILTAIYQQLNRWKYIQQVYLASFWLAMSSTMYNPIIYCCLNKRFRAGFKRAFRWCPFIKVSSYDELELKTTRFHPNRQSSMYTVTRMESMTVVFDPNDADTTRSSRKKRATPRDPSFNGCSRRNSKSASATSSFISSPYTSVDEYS

[20] = Drug metabolism in dog liver microsomes at 1 uM after 15 mins by ion-trap mass spectrophotometry; assay type: ADME, Canis lupus familiaris, Microsome; conditions: read-out: Drug metabolism
Mus musculus [21] = test: Antialzheimer activity in CD1 mouse assessed as amyloid beta 38 level in brain at 10 mg/kg, po at 4 hrs by ELISA relative to control; assay type: functional; summary of the method: as §4

For COc1nc(Nc2cccc3c2nc(-c2ccc(F)cc2)n3C)ccc1-n1cnc(C)c1, the concentration at 25 h [1] was 20 nM, the Drug uptake (Brain [2]) was “BLD” and the solubility thermodynamic [3] was 20 µg/mL (≈ 46.7 µM). For the same compound, the Activity [4] was “Non-toxic”, the Activity (Canis familiaris [5]) was 52% and the Activity (Rattus norvegicus [6]) was 153%. For the same compound, the concentration at 8 h [7] was 1700 nM, the bioavailability [8] was 95% and the Drug uptake (Brain [9]) was “BLD”. For the same compound, the Activity (Salmonella typhimurium) was “Non-toxic”, the Cp (Plasma) was “BLD” and the Activity (Rattus norvegicus [10]) was 127%. For the same compound, the Activity (Mus musculus [11]) was 35%, the concentration at 4 h [12] was 2800 nM and the metabolised at 0.25 h, 1 µM [13] was 0%. The inhibition in vivo at 30 mg/kg (Mus musculus [14]) was 62%, the concentration at 4 h [15] was 4100 nM and the Activity (Canis familiaris [16]) was 184%. The concentration at 7 h [17] was 4000 nM, the Activity (Rattus norvegicus [18]) was 63% and the inhibition [19] was 71%. The metabolised at 0.25 h, 1 µM [20] was 37% and the Activity (Mus musculus [21]) was 141%.
